A selection: hits, their analogues and other compounds. The true share with any hit is near 3.1%.
NS3 helicase inh = inhibitors of HCV NS3 helicase, primary screen, biochemical, Cy5 molecular beacon fluorescence; Hepatitis C virus NS3 helicase; NS3 helicase DNA unwinding; inhibition, % at 10.9 µM; actives 0.56% (n = 290,000); AID 1800, 2009;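 active means inhibition above the mean of all tested compounds plus 3 SD, set per campaign, cut at about 35% in these data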;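 further: 0% = DMSO wells and 100% = thioflavine S control wells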
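Material: hepatitis C virus NS3 helicase domain fragment enzyme; measured by: Cy5 fluorescence, 0 and 60 min reads; control set: DMSO and thioflavine S; incubation: 60 min unwinding reaction at 25 °C after ATP addition; read-out basis: % inhibition from 60/0 min fluorescence ratio, DMSO 0%, thioflavine S 100%; repeats: singlicate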
UBC9 SUMO inh = inhibitors of in vitro SUMOylation cascade, primary screen, biochemical, HTRF, uHTS | SUMO-conjugating enzyme UBC9 (Homo sapiens), P63279 | HTRF SUMOylation assay, SAE1/SAE2 + UBC9 | inhibition, % at 35 µM | actives 0.36% (n = 290,000) | AID 2006, 2009; in the data active means inhibition above about 50%, passing the limit was not always enough
Target sequence (P63279 whole entry, looked up): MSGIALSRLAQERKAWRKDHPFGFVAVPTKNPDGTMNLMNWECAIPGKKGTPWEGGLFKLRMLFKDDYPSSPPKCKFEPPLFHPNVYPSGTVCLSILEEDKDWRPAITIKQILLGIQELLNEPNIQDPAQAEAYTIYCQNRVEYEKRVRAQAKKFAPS
core dimer inh = inhibitors of HCV core protein dimerization, primary screen, biochemical, TR-FRET, high-throughput. inhibition, % at 5 µM. TR-FRET GST/Flag-core106 dimerization, 1536-well. actives 0.33% (n = 300,000). AID 1899, 2009;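 active means inhibition above the mean of all tested compounds plus 3 SD, set per screening campaign, cut at about 45% in these data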
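test system = GST/Flag-tagged HCV core106 proteins | probe or stimulus = Eu donor and XL665 acceptor anti-tag antibodies | times = compound-protein-antibody incubation 4 h at 22.5 °C | signal = TR-FRET, excitation 340 nm, emission 617 and 671 nm | measure = percent inhibition of core106 dimerization signal | controls = wells lacking GST-core106 and wells with excess unlabelled core106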
IMP-1 inh-1 = IMP-1 metallo-beta-lactamase inhibitors, primary screen, biochemical, epi-absorbance readout, Pseudomonas aeruginosa enzyme; metallo-beta-lactamase IMP-1 (Pseudomonas aeruginosa); purified IMP-1, nitrocefin hydrolysis, epi-absorbance fluorescence; inhibition, % at 5.6 µM; actives 0.45% (n = 290,000);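 active means inhibition above the mean plus 3 SD of all compounds in the same screening run, cut at about 4.5% in these data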;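 further: 0% = IMP-1 with DMSO and 100% = DMSO wells lacking enzyme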
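Material – recombinant IMP-1 enzyme, purified · Amount – IMP-1 0.2 nM before substrate addition · Medium – HEPES buffer pH 7.1 with ZnSO4 and Brij 35 · Timing – 25 °C, 15 min preincubation, 25 min reaction · Measured by – plate fluorescence quenching by hydrolysis product, ex 480/em 530 nm · Read-out – percent enzyme inhibition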
VIM-2 inhibitor = VIM-2 metallo-beta-lactamase inhibitors, primary screen, biochemical, epi-absorbance readout, Pseudomonas aeruginosa enzyme. purified VIM-2, nitrocefin hydrolysis, epi-absorbance fluorescence. inhibition, % at 5.6 µM. actives 0.89% (n = 290,000);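 active means inhibition above the mean of all tested compounds plus 3 SD, cutoff set per screening run, cut at about 7.5% in these data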;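 further: red hydrolysis product quenches plate fluorescence so inhibitors raise well fluorescence; 0% = enzyme with DMSO and 100% = DMSO without enzyme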
PHOSPHO1 block = PubChem AID 1565; recombinant PHOSPHO1, absorbance phosphatase assay; inhibition, % at 13.3 µM; actives 1.1% (n = 290,000); in the data active means inhibition above about 60%
Target sequence (Q8TCT1 whole entry, looked up): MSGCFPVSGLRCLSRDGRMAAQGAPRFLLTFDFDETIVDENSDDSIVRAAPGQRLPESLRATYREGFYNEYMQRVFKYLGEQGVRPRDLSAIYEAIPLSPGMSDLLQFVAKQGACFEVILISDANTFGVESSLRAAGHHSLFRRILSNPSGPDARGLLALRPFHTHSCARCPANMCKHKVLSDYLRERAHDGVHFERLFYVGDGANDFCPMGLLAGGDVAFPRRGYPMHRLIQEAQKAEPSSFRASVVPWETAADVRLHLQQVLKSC
IMP-1 inh-2 = IMP-1 metallo-beta-lactamase inhibitors, confirmation, selectivity assay for selective VIM-2 inhibitor project, biochemical, epi-absorbance readout, triplicate; shares compounds with VIM-2 inhibitor; purified IMP-1, nitrocefin hydrolysis, epi-absorbance fluorescence; inhibition, % at 5.6 µM; 1,300 tested, under 10 active; AID 1856, 2009; call rule not given here;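 further: 0% = enzyme with vehicle and 100% = vehicle without enzyme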
VIM-2 FRET ctr = VIM-2 inhibitors in FRET format, confirmation, artefact control for selective VIM-2 inhibitor project, biochemical, epi-absorbance artifact exclusion. shares compounds with VIM-2 inhibitor. purified VIM-2, CCF2 FRET substrate hydrolysis. inhibition, % at 5.6 µM. actives 23% (n = 1,300);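 active means inhibition above the mean of all tested compounds plus 3 SD, cut at about 19% in these data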;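 further: 0% = VIM-2 plus DMSO and 100% = no enzyme wells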
TEM-1 counter = TEM-1 serine beta-lactamase inhibitors, counter-screen for VIM-2 inhibitor project, biochemical, epi-absorbance, HTS; shares compounds with VIM-2 inhibitor; Purified TEM-1, nitrocefin hydrolysis, epi-absorbance fluorescence; inhibition, % at 5.6 µM; actives 3% (n = 1,300); AID 1866, 2009;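 active means inhibition above that campaign's mean inhibition plus 3 SD, cut at about 0.46% in these data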;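 further: 0% = TEM-1 with DMSO and 100% = TEM-1 with 100 µM potassium clavulanate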
Target sequence (P62593 whole entry, looked up): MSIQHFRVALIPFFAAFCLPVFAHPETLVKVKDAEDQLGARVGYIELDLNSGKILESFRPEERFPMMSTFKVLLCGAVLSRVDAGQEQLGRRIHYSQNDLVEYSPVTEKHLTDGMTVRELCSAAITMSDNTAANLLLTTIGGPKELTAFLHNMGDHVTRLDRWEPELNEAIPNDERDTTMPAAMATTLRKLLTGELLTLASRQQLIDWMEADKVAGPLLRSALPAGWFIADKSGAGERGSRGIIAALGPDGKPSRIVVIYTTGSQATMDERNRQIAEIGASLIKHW
VIM-2 confirm 2 = VIM-2 metallo-beta-lactamase inhibitors, confirmation, biochemical, epi-absorbance, hits shared with IMP-1 screen | shares compounds with VIM-2 inhibitor | purified VIM-2, nitrocefin hydrolysis | inhibition, % at 5.6 µM | actives 96% (n = 1,300) | AID 2187, 2009;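 active means inhibition of the VIM-2 beta-lactamase enzyme above about 11% from the earlier first-round screen, limit read from the data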;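 further: 0% = VIM-2 with DMSO and 100% = buffer wells without enzyme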
The depositor's hits bear a star; . = not tested or not shown.

SMILES | NS3 helicase inh | UBC9 SUMO inh | core dimer inh | IMP-1 inh-1 | VIM-2 inhibitor | PHOSPHO1 block | IMP-1 inh-2 | VIM-2 FRET ctr | TEM-1 counter | VIM-2 confirm 2
COC(=O)c1c(NC(=O)C(=O)NCCCN2CCOCC2)sc2c1CCCC2 | -52 | 12 | -3 | -4 | 13* | 26 | -2 | 0 | -1 | 19*
CCOc1cccc(C(=O)Nc2ccc3c(c2)OCCO3)c1 | 5 | 4 | 6 | 1 | 2 | 34 | . | . | . | .
O=C(CSc1nnc(NC(=O)C2CC2)s1)NCc1ccccc1Cl | -4 | -18 | 0 | -3 | 29* | 17 | -3 | 53* | -6 | 35*
CC(/C=C1\SC(=S)N(c2ccc(C(=O)O)cc2)C1=O)=C\c1ccccc1 | 4 | 25 | 17 | -2 | -1 | 42 | . | . | . | .
Cn1c(C(=O)NCCN2CCc3ccccc3C2)cc2c(=O)n(C)c3ccccc3c21 | -18 | 16 | 2 | 0 | 19* | 0 | -3 | -1 | -7 | 28*
Cn1c(=O)n(C)c2cc(/C=N/n3cnnc3)ccc21 | 8 | 11 | 3 | -3 | 15* | -25 | -3 | 1 | -6 | 45*
COc1cccc(N2CCc3c(C)nc4ccc(Cl)cc4c32)c1 | -26 | 26 | . | -2 | 22* | 16 | -4 | -5 | -6 | 30*
Cc1cc(C(=O)OCC(=O)NC(=O)c2cccn2C)c2ccccc2n1 | 16 | -10 | 7 | -3 | 12* | 12 | -4 | 46* | -6 | 33*
COc1cc(/C=C2\SC(=S)N(CCC(=O)NC3CCCC3)C2=O)cc(OC)c1OC | 11 | 6 | 5 | -2 | -2 | -13 | . | . | . | .
Cc1c2c(n3c(nc4ccccc43)c1C#N)N(CCCN(C)C)CC2 | -2 | 32 | -1 | -2 | 32* | 28 | -3 | -90 | -8 | 48*
CCCC(=O)Nc1nnc(SCC(=O)NCc2cccs2)s1 | 15 | -5 | -1 | -5 | 20* | 8 | -2 | 44* | -3 | 33*
O=C1c2ccccc2C(=O)c2c(NCCCN(CCO)CCO)cccc21 | 4 | -16 | . | -4 | 22* | 48 | -4 | -3 | -13 | 36*
COc1cc(CCNc2ccc3nnc(-c4ccccc4)n3n2)cc(OC)c1OC | 2 | -1 | 7 | -2 | 19* | -9 | -2 | 0 | -1 | 22*
Cc1cc(=O)oc2c3c(cc(OCC(=O)N[C@@H](Cc4ccccc4)C(=O)O)c12)OC(C)(C)CC3 | 4 | 35 | 2 | -1 | 22* | 34 | -3 | 40* | -5 | 25*
CCN(CC)C(=O)NC1CC(=O)N(c2ccc(OC)cc2)C1 (stereo unspecified) | 4 | -1 | -4 | -4 | -3 | -32 | . | . | . | .
O=C(NCCCn1ccnc1)c1ccc(COc2ccccc2)o1 | . | . | 2 | . | . | . | . | . | . | .
Cc1ccc(CCNC(=O)C2CCN(S(=O)(=O)c3cccc4cccnc34)CC2)cc1 | 8 | . | 9 | -2 | -7 | 41 | . | . | . | .
Cc1c(Cl)cccc1-n1cnc(=O)c2ccccc21 | . | . | 2 | . | . | . | . | . | . | .
CC(=O)c1c(C)n(-c2ccc(Cl)cc2)c2ccc(O)cc12 | 7 | 10 | 8 | -1 | 14* | 0 | -2 | 24* | -4 | 16*
COc1ccc(-c2nc(C#N)c(NCCCn3ccnc3)o2)cc1OC | -3 | 18 | -17 | 0 | 17* | 8 | -2 | -15 | -5 | 43*
CC(C)(C)C(=O)Nc1nnc(CSCc2ccccc2F)s1 | 1 | -14 | 6 | -4 | 26* | 17 | -3 | 65* | -5 | 48*
Cc1nn(CCc2n[nH]c(=S)n2-c2cccc(Cl)c2)c(C)c1[N+](=O)[O-] | -3 | 10 | -1 | -6 | 17* | 93* | -3 | 48* | -7 | 30*
CCc1nc(NCCCn2ccnc2)c2oc3ccccc3c2n1 | 1 | 22 | 0 | -1 | 67* | -4 | -2 | -4 | -7 | 79*
O=C(CCC1CCCN(C(=O)c2ccccc2Cl)C1)N1CCN(c2ccccn2)CC1 (stereo unspecified) | 7 | 16 | -4 | -4 | -5 | 24 | . | . | . | .
O=C(O)C(C(=O)O)=C1C2CC3CC(C2)CC1C3 | 1 | -1 | 5 | -3 | 39* | 22 | -1 | 64* | -3 | 48*
SMILES | NS3 helicase inh | UBC9 SUMO inh | core dimer inh | IMP-1 inh-1 | VIM-2 inhibitor | PHOSPHO1 block | IMP-1 inh-2 | VIM-2 FRET ctr | TEM-1 counter | VIM-2 confirm 2
COc1ccc(CN(CC(=O)NCc2ccc(F)cc2)C(=O)CCC(=O)Nc2ccccn2)cc1 | -4 | 4 | 6 | -2 | -2 | 14 | . | . | . | .
Cc1cccc(-c2cc3nc(C)cc(NCCCn4ccnc4)n3n2)c1 | -6 | 23 | -1 | -1 | 48* | 19 | -1 | -15 | -6 | 60*
COc1ccc(NC(=O)COc2ccccc2C)cc1S(=O)(=O)N1CCCCC1 | . | . | 3 | . | . | . | . | . | . | .
Cc1cc(C)n2nc(-c3ccc(Cl)cc3)cc2n1 | 1 | -18 | -5 | -1 | 0 | 51 | . | . | . | .
NC(=O)/C(=C\c1cccnc1)NC(=O)c1ccccc1 | -4 | -10 | -6 | -4 | -1 | 34 | . | . | . | .
Cc1ccccc1N1CCN(C2CCCN(C(=O)c3noc4c3CCCC4)C2)CC1 (stereo unspecified) | -6 | 2 | 0 | -3 | -2 | 4 | . | . | . | .
COc1ccc(C(=O)N(C)CC2CCN(CCc3cccc(C(F)(F)F)c3)CC2)cc1C | -17 | 4 | 8 | -3 | -4 | 41 | . | . | . | .
Cc1cc(NC(=O)CSc2nc(-c3ccccc3)nc3c2c(=O)n(C)c(=O)n3C)no1 | -2 | 8 | -2 | -1 | 0 | 16 | . | . | . | .
COc1ccc(C(CNC(=O)c2ccccc2SC)N(C)C)cc1 (stereo unspecified) | -4 | -4 | 2 | -4 | -3 | -4 | . | . | . | .
O=C(CCn1cccn1)N1CCCC(N2CCN(c3cccc(Cl)c3)CC2)C1 (stereo unspecified) | 1 | 3 | . | -4 | 1 | 23 | . | . | . | .
